Screens: PubChem BioAssay, several laboratories
TDP2 inh: human TDP2 enzyme inhibitors, primary screen, biochemical, epi absorbance, recombinant enzyme; Tyrosyl-DNA phosphodiesterase 2 (Homo sapiens), O95551; T5PNP hydrolysis, p-nitrophenol absorbance 415 nm; inhibition, % at 12.8 µM; 370,000 tested, 0.34% active; AID 720702, 2013;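 active means inhibition above the mean of all tested compounds plus 3 SD, set per campaign, cut at about 25% in these data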;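 further: 0% = DMSO with enzyme and 100% = buffer with substrate but no TDP2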
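System: recombinant human TDP2 / Amount: 120 nM TDP2 per well / Also added: 5 mM T5PNP chromogenic substrate / Doses: 12.8 µM single point, 1% DMSO / Incubation: 2 h at 37 °C / Detection: p-Nitrophenol epi absorbance / Evaluation: % inhibition relative to enzyme-containing and enzyme-free wells / Repeats: singlicate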
PRMT1 inh: PRMT1 methyltransferase inhibitors, primary screen, biochemical, fluorescence polarization; Protein arginine N-methyltransferase 1 (Homo sapiens), Q99873; 370,000 tested, 1.3% active; inhibition, % at 2.79 µM; AID 652257, 2013; recombinant PRMT1, activity-based probe fluorescence polarization;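 active means inhibition above about 21% made by adding two undisclosed values, limit read from the data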
Apaf1 inhib: inhibitors of human Apaf-1 apoptosome, primary screen, biochemical, DEVD-Rh110 fluorescence, uHTS. Apoptotic protease-activating factor 1 (Homo sapiens), O14727. reconstituted apoptosome caspase-3 activity. inhibition, % at 20 µM. 330,000 tested, 0.71% active; active means inhibition of at least 40% at 20 µM;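 further: plate controls were DMSO wells for no effect and DEVD-CHO caspase inhibitor wells for full effect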
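System: reconstituted apoptosome with Apaf-1, cytochrome c, caspase-9, procaspase-3, dATP; Signal: Rh110 fluorescence intensity; Schedule: 30 min compound preincubation, 50 min activation, room temperature; Reagent: cytochrome c trigger plus (Z-DEVD)2-Rh110 caspase-3 substrate.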
PAD4 FP inh: human PAD4 inhibitors, primary screen, biochemical, fluorescence polarization, 1536-well format; inhibition, % at 6.36 µM; Protein-arginine deiminase type-4 (Homo sapiens), Q9UM07; recombinant PAD4, RCA probe fluorescence polarization; 330,000 tested, 0.41% active;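 active means percent inhibition above a cutoff equal to the mean of all tested compounds plus 3 SD, cut at about 15% in these data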;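 further: 0% = PAD4 with RCA probe and DMSO and 100% = probe without PAD4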
Target sequence (Q9UM07 whole entry, looked up): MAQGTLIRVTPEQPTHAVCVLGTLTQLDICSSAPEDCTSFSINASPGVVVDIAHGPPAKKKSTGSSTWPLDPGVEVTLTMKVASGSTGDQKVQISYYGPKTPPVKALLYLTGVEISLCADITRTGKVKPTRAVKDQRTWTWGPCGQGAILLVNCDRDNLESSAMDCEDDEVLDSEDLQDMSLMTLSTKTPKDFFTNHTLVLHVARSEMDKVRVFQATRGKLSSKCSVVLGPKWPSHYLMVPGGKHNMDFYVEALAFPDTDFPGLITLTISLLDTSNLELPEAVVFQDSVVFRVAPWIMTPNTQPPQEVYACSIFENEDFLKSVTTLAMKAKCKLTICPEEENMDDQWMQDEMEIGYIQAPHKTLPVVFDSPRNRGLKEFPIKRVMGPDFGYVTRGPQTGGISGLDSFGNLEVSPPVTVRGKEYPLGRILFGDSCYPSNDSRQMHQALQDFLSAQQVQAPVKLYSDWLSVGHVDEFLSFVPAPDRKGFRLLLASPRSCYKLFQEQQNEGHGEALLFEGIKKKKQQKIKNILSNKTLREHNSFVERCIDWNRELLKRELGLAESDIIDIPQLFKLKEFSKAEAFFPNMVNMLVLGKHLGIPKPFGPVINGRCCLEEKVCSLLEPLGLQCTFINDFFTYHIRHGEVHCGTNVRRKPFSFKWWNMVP
GSTO1 counter: inhibitors of recombinant GSTO1, primary screen, counter-screen for RBBP9 inhibitor project, biochemical, fluorescence polarization. 300,000 tested, 1.1% active. activity-based probe fluorescence polarization. Glutathione S-transferase omega-1 (Homo sapiens), P78417. inhibition, % at 5.96 µM. AID 1974, 2009;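 active means inhibition above the campaign mean inhibition plus 3 SD, cut at about 35% in these data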;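 further: 0% = GSTO1-1 with DMSO and 100% = wells lacking GSTO1-1 enzyme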
PRMT1 inh conf: PRMT1 methyltransferase inhibitors, confirmation, biochemical, fluorescence polarization, triplicate. AID 687036, 2013. shares compounds with PRMT1 inh. recombinant His-PRMT1, activity-based probe fluorescence polarization. 3,300 tested, 42% active. inhibition, % at 2.79 µM;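 active means mean inhibition across replicates above the hit cutoff derived for the earlier primary screen, cut at about 22% in these data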
Active calls of the source: *; . = no result given. An excerpt weighted towards active compounds, which were near 2.6% of everything screened.

SMILES | TDP2 inh | PRMT1 inh | Apaf1 inhib | PAD4 FP inh | GSTO1 counter | PRMT1 inh conf
COc1ccccc1-n1c(SCC(=O)O)nc2c(sc(=S)n2-c2ccccc2C)c1=O | -3 | 0 | 2 | 2 | -4 | .
O=C(Cc1nnc(NC(=O)c2ccccc2)s1)N/N=C/c1ccco1 | -2 | 41* | 3 | -4 | -3 | 8
CC(C)Cn1c(N)c(C(=O)CSc2ncccn2)c(=O)n(C)c1=O | -7 | 58* | 6 | 1 | -8 | 4
COc1cccc(/C=N/n2c(-c3cccs3)n[nH]c2=S)c1 | 2 | 28* | -6 | 4 | -8 | 20
CC1CN(C(=O)/C=C/c2ccc(SC(F)F)cc2)CC(C)O1 (centres undefined) | -4 | 0 | -1 | -5 | -4 | .
O=C(Nc1ncccn1)c1cc([N+](=O)[O-])cc([N+](=O)[O-])c1 | -9 | 2 | -2 | 2 | 3 | .
COC(=O)c1ccc2nc(-c3ccco3)c(Cc3ccc(C)cc3)n2c1 | -2 | 34* | . | . | . | 10
Cn1nnnc1Sc1ncnc2scc(-c3ccc[nH]3)c12 | 12 | 31* | 0 | 6 | . | 2
COCc1cc(N2CCN(C(=O)OC(C)(C)C)C[C@@H]2C)ccc1N1CC[C@H](O)C1 | 2 | 58* | . | . | . | 7
CC(C)(C)c1ccc(S(=O)(=O)N2CCC(C(=O)NCc3cccs3)CC2)cc1 | 10 | 1 | . | . | . | .
CCn1ccnc1CN(C)C(=O)C1CCC(=O)N(Cc2cccc(C(F)(F)F)c2)C1 (centres undefined) | 4 | 4 | 7 | -4 | 2 | .
COC(=O)C1=C(C)N(Cc2cccc(C(F)(F)F)c2)C(=NCC2CC2)NC1c1ccccc1 (centres undefined) | 2 | -1 | . | . | . | .
CCN(CC)c1ccc(C=NCCNS(=O)(=O)c2ccc(C)cc2)cc1 | -21 | 5 | 3 | -1 | 7 | .
Cc1ccc(C)c(OCCC(=O)N2CCN(S(=O)(=O)c3cc(F)ccc3F)CC2)c1 | 5 | 2 | 22 | -6 | . | .
O=[N+]([O-])c1c(Nc2ccccc2O)cc(Cl)c2nonc12 | -10 | 60* | 14 | . | . | 53*
O=S(=O)(Nc1ccc(Cl)cc1)c1ccc(N2CCOCC2)c(NC(=S)NCCN2CCOCC2)c1 | 9 | 49* | 10 | -3 | -6 | 74*
COc1cccc(NC(=O)C2CCCN2C(=O)NCc2ccccc2OC)c1 (centres undefined) | -2 | 1 | . | . | . | .
O=C(O)c1ccccc1NC(=S)NC(=O)c1sc2ccccc2c1Cl | -3 | 32* | 8 | 0 | -3 | 32*
CCOC(=O)c1cc(CC)sc1N1C(=O)CC(Sc2ncccc2C(=O)O)C1=O (centres undefined) | 5 | 8 | 12 | -3 | -2 | .
COc1ccc(OC)c(C2CC(=O)N3CN(c4cccc(Cl)c4C)CSC3=C2C#N)c1 (centres undefined) | -1 | 45* | 17 | -3 | 11 | 64*
CN1C(=O)S/C(=C/c2cccnc2)C1=O | -11 | -2 | 4 | 2 | 5 | .
COC(=O)[C@@H](Cc1c[nH]c2ccccc12)NC(=O)CCC(=O)c1ccc(Br)cc1 | -2 | 2 | -4 | 2 | 4 | .
Cc1cccc(-c2cccc3c4c([nH]c23)[C@@H]2C[C@H]3[C@@H](C(=O)N2CC4)[C@H](C)ON3C)c1 | 4 | 5 | . | . | . | .
C=C1[C@@H](C)CN[C@@H]1CCO | -2 | 3 | . | . | . | .
C[n+]1c2n(c3ccccc31)N=C(c1ccc(Cl)cc1)CS2 | 0 | 40* | 12 | 7 | -8 | 18
SMILES | TDP2 inh | PRMT1 inh | Apaf1 inhib | PAD4 FP inh | GSTO1 counter | PRMT1 inh conf
COc1ccc(N2C(=O)CC(Sc3ncn[nH]3)C2=O)c(OC)c1 (centres undefined) | 0 | 89* | -9 | 4 | 14 | 36*
Cc1[nH]n(-c2ccccc2)c(=O)c1C(=O)Nc1ccccc1 | 18 | 0 | 6 | -6 | -11 | .
CC1=C(C(=O)Nc2ccccc2)C(c2ccc(C)o2)n2c(s/c(=C\c3ccco3)c2=O)=N1 (centres undefined) | -1 | 53* | 21 | . | . | -3
Nc1c(S(=O)(=O)c2ccccc2)c2nc3ccccc3nc2n1Cc1ccco1 | 7 | 33* | 18 | -17 | 2 | 2
CCOC(=O)c1c(NS(=O)(=O)c2ccc(Br)cc2)sc2c1CCC2 | -5 | 27* | 7 | -1 | 30 | 13
Cc1noc(NS(=O)(=O)c2ccc(NC(=O)C(F)(F)C(F)(F)C(F)(F)F)cc2)c1C | -2 | 4 | 4 | 1 | -4 | .
Cc1cccc(NC(=O)NNS(=O)(=O)c2ccc(F)cc2)c1 | 0 | -1 | 0 | -1 | 4 | .
CCNC(=O)C[C@H]1CC[C@H]2[C@@H](COc3ccc(NC(=O)c4ccc5c(c4)OCO5)cc3C(=O)N2C)O1 | 3 | 8 | . | . | . | .
Cc1ccc(S(=O)(=O)C/N=C(/NC(=S)N(c2ccccc2)c2ccccc2)c2ccccc2)cc1 | 0 | 28* | -6 | 5 | 5 | 27*
CCOc1cc(C2Nc3ccccc3C(=O)N2c2ccccc2)ccc1O (centres undefined) | 1 | 1 | -3 | 3 | 3 | .
Cc1nc2sc(C(c3ccco3)N3CCN(c4ccc(F)cc4)CC3)c(O)n2n1 (centres undefined) | -6 | 25* | 1 | 5 | 3 | -3
Nc1ccccc1N=c1ssnc1Cl | -2 | 69* | . | . | . | 58*
COC(=O)[C@]12C[C@H](CC(=O)NCc3ccc(C)o3)C(=O)N(Cc3ccc(Cl)cc3Cl)C1=C[C@H](C(C)(C)C)O[C@@H]2C | -7 | 4 | . | . | . | .
COc1cccc(NC(=O)CSc2nc3c(sc4ccccc43)c(=O)n2CCN(C)C)c1 | -6 | 68* | 4 | -2 | -2 | 68*
O=C1CC(N2CCC(O)(c3ccc(Br)cc3)CC2)C(=O)N1c1ccc(Cl)cc1 (centres undefined) | 14 | 33* | 8 | -8 | 3 | 0
Cc1ccc(NC(=O)CSc2ccc(-c3ccco3)nn2)cc1 | 10 | 7 | -23 | 0 | 1 | .
N#C/C(=C/c1ccc(-c2ccc([N+](=O)[O-])cc2)o1)c1nnc(N2CCOCC2)n1-c1ccccc1 | -3 | 0 | . | . | . | .
Cc1ccc2c(c1)[C@H]1[C@H](CO2)[C@H](c2ccccc2)[C@]2(C)C(=O)N(Cc3ccc(Cl)cc3)CC(=O)N12 | -12 | -3 | 19 | -3 | . | .
Cn1c(COc2ccc(Br)cc2)nnc1SC1CCc2ccccc2C1=O (centres undefined) | 3 | 53* | 15 | 0 | 6 | 9
Cc1ccc(SSc2cc(C)ccc2N)c(N)c1 | 8 | 70* | -24 | 6 | -5 | 87*
CCN(CC)c1ccc(NC(=O)CSC(=O)c2ccccc2)cc1 | -8 | 3 | 1 | 2 | . | .
CC(C)OCCCNC(=S)Nc1ccc(S(N)(=O)=O)cc1 | 5 | 40* | -1 | -6 | 5 | 58*
